Measurements reported in ChEMBL document CHEMBL3868612, “Discovery of a potent and selective ROMK inhibitor with improved pharmacokinetic properties based on an octahydropyrazino[2,1-c][1,4]oxazine scaffold” (Bioorg Med Chem Lett, 2016).

Columns and labels:
[1] = test system: Rattus norvegicus; assay: Antihypertensive activity in […] rat model assessed as increase in diuresis at 3 mg/kg, po qd measured on day 1 post dose relative to control; type: functional
In short: (§1)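 Spontaneously hypertensive rats dosed orally once daily for 3 days at 3, 10 and 30 mg/kg (reference diuretic at 25 mg/kg); 24 h urine output on day 1 expressed as fold increase over vehicle-treated rats; n = 5 per group.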

[2] = Unbound fraction in rat plasma; type: ADME, cell-free
[3] = Maximum free plasma concentration in iv dosed anesthetized cardiovascular guinea pig model; type: ADME, organism-based, Cavia porcellus; conditions: in vivo
In short: (§2)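 Anesthetized guinea pig cardiovascular model, n = 3. The compound was given by IV infusion while the QTc interval was monitored. Unbound plasma concentration was taken as the maximal average peak value.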

[4] = biological target: T1, Somatostatin receptor type 2 (Homo sapiens, UniProt P30874); assay: Inhibition of Somatostatin receptor type 2 (unknown origin) at 10 uM by radioligand binding assay relative to control
T1 sequence (P30874 whole entry): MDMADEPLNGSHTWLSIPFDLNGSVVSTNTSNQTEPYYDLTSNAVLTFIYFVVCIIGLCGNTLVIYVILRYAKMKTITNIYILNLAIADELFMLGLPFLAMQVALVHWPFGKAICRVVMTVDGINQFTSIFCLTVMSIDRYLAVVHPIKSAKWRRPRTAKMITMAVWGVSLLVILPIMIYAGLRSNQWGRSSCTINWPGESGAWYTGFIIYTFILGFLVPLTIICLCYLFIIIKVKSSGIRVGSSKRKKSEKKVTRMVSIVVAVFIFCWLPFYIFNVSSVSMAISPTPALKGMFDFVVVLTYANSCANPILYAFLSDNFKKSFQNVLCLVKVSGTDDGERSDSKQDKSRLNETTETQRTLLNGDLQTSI
In short: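 Run within a 115-assay off-target panel of enzyme and radioligand binding assays. Inhibition of somatostatin sst2 ligand binding was recorded at a single concentration of 10 μM.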

[5] = Oral bioavailability in rhesus monkey at 2 mg/kg, qd; type: ADME, organism-based, Macaca mulatta; conditions: in vivo
[6] = biological target: Cytochrome P450 2C9 (Homo sapiens, UniProt P11712); assay: Inhibition of CYP2C9 (unknown origin); type: ADME
Cytochrome P450 2C9, sequence (P11712 whole entry): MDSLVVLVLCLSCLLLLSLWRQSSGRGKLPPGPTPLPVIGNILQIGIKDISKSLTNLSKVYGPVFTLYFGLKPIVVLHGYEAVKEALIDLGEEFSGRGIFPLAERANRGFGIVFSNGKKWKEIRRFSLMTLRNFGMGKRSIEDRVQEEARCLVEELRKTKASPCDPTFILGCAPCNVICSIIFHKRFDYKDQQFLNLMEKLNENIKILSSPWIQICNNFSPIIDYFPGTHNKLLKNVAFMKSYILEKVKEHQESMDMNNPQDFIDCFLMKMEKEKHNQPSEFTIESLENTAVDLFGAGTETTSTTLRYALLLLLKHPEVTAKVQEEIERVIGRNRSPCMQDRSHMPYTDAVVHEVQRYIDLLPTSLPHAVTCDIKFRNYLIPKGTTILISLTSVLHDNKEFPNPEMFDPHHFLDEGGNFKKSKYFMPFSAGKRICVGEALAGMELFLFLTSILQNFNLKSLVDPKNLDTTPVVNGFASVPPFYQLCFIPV

[7] = biological target: Sodium channel protein type 5 subunit alpha (Homo sapiens, UniProt Q14524); assay: Inhibition of Nav1.5 (unknown origin)
Sodium channel protein type 5 subunit alpha, sequence (Q14524 whole entry): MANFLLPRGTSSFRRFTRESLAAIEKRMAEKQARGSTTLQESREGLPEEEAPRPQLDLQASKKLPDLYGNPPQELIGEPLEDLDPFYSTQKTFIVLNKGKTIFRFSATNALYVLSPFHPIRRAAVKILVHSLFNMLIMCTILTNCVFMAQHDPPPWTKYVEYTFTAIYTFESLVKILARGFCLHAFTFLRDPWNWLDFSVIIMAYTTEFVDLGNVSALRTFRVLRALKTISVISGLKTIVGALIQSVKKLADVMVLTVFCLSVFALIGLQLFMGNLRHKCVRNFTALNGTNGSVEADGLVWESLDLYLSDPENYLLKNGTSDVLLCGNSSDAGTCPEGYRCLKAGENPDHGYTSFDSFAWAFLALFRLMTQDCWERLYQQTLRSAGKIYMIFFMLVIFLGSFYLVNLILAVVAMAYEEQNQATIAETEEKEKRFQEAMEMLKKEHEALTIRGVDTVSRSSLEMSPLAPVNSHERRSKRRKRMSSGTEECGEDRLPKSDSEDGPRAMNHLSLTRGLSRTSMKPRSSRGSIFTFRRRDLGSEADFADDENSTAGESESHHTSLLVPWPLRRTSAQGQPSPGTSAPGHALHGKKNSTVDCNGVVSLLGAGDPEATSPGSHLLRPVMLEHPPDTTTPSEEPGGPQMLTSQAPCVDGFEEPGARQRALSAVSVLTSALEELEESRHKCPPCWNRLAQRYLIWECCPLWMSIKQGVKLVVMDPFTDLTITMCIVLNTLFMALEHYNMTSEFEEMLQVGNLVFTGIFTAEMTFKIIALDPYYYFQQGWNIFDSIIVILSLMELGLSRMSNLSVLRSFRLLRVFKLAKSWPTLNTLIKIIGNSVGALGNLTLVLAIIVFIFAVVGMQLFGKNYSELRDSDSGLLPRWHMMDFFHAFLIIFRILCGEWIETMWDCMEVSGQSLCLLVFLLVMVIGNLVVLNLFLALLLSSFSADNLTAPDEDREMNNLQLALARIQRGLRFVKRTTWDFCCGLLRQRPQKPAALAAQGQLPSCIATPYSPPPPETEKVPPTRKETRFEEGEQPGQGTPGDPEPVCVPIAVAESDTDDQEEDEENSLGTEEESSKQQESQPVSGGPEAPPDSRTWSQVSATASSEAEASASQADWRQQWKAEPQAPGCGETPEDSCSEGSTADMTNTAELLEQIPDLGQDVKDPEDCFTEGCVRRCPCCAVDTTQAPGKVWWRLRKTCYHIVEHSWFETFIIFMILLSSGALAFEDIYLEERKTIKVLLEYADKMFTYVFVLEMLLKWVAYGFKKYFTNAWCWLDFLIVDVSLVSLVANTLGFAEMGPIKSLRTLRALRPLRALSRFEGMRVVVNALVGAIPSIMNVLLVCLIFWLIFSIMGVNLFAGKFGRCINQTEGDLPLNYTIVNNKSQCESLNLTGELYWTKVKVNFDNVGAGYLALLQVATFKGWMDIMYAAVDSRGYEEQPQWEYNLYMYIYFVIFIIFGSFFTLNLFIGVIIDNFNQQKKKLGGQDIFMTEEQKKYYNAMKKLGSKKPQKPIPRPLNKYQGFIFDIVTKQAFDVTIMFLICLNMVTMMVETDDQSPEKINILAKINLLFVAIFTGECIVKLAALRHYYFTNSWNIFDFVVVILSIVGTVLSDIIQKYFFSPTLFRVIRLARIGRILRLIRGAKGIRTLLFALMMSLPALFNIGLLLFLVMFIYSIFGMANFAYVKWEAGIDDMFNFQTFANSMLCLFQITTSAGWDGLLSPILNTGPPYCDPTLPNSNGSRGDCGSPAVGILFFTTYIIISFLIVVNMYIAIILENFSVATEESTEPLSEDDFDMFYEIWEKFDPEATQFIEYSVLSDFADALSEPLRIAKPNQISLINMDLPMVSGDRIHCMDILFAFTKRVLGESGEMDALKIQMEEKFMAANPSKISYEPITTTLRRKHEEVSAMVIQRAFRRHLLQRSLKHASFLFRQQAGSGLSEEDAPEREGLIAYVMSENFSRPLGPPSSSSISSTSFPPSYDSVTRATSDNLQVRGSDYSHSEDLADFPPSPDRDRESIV

[8] = Stability in human hepatocytes assessed as compound remaining at 90 mins; type: ADME, cell-based, Hepatocyte; conditions: read-out: Stability
[9] = Half life in rhesus monkey at 1 mg/kg, iv or 2 mg/kg, po administered qd; type: ADME, organism-based, Macaca mulatta; conditions: in vivo
[10] = Stability in dog microsomes assessed as compound remaining at 45 mins; type: ADME, Canis lupus familiaris, Microsome; conditions: read-out: Stability
[11] = Unbound fraction in human plasma; type: ADME, cell-free
[12] = biological target: T2, ATP-sensitive inward rectifier potassium channel 10 (Homo sapiens, UniProt P78508); assay: Inhibition of Kir4.1 (unknown origin)
T2 sequence (P78508 whole entry): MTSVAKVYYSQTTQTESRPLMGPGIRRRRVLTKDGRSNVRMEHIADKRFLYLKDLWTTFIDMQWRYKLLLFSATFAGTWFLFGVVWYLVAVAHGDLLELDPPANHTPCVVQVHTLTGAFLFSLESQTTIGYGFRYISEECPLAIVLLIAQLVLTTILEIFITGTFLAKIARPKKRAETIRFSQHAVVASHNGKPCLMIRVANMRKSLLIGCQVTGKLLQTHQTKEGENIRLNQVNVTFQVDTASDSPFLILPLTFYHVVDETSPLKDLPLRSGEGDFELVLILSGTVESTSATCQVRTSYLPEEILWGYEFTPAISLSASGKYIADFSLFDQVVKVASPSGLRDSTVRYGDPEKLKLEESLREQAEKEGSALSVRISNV

[13] = Stability in human microsomes assessed as compound remaining at 45 mins; type: ADME, Microsome; conditions: read-out: Stability
[14] = biological target: T1, Somatostatin receptor type 2; assay: Inhibition of Somatostatin receptor type 2 (unknown origin) by radioligand binding assay
[15] = Oral bioavailability in Beagle dog at 2 mg/kg administered qd; type: ADME, organism-based, Canis lupus familiaris; conditions: in vivo
[16] = Apparent permeability in pig LLC-PK1 cells; type: ADME, cell-based, Sus scrofa
[17] = Stability in rat microsomes assessed as compound remaining at 45 mins; type: ADME, Microsome; conditions: read-out: Stability
[18] = biological target: Voltage-dependent L-type calcium channel subunit alpha-1C (Homo sapiens, UniProt Q13936); assay: Inhibition of Cav1.2 (unknown origin)
[19] = test system: Rattus norvegicus; assay: Antihypertensive activity in […] rat model assessed as increase in diuresis at 25 mg/kg, po qd measured on day 1 post dose relative to control; type: functional; in short: as §1
[20] = biological target: T3, ATP-sensitive inward rectifier potassium channel 1 (Homo sapiens, UniProt P48048); assay: Inhibition of human ROMK expressed in CHO cells after 6 mins at -70 mV holding potential by electrophysiology method; type: cell-based
T3 sequence (P48048 whole entry): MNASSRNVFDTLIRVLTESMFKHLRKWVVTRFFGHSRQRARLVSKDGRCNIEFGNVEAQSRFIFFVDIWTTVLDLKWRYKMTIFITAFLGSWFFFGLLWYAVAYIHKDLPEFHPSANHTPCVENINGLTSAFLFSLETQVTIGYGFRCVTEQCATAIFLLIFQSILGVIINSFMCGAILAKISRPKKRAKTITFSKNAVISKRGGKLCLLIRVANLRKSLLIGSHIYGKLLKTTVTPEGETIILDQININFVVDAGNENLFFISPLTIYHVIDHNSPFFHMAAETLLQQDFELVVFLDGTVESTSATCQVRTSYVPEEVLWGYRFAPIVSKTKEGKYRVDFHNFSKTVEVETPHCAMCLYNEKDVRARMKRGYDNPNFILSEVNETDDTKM

[21] = Dose normalized AUC in Beagle dog at 2 mg/kg, po administered qd; type: ADME, organism-based, Canis lupus familiaris; conditions: in vivo
[22] = Dose normalized AUC in rhesus monkey at 2 mg/kg, po administered qd; type: ADME, organism-based, Macaca mulatta; conditions: in vivo
[23] = Unbound fraction in rhesus monkey plasma; type: ADME, cell-free, Macaca mulatta
[24] = test system: Rattus norvegicus; assay: Antihypertensive activity in […] rat model assessed as increase in diuresis at 30 mg/kg, po qd measured on day 1 post dose relative to control; type: functional; in short: as §1
[25] = Stability in rhesus monkey microsomes assessed as compound remaining at 45 mins; type: ADME, Macaca mulatta, Microsome; conditions: read-out: Stability
[26] = Stability in rhesus monkey hepatocytes assessed as compound remaining at 90 mins; type: ADME, cell-based, Macaca mulatta, Hepatocyte; conditions: read-out: Stability
[27] = test system: Rattus norvegicus; assay: Antihypertensive activity in […] rat model assessed as change in systolic blood pressure at 30 mg/kg, po administered qd measured on day 3; type: functional
In short: (§3)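 Spontaneously hypertensive rats were dosed orally once daily for 3 days. Systolic blood pressure change was read on day 3 relative to vehicle, with n = 5 per group.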

[28] = Half life in Beagle dog at 1 mg/kg, iv or 2 mg/kg, po administered qd; type: ADME, organism-based, Canis lupus familiaris; conditions: in vivo
[29] = test system: Rattus norvegicus; assay: Antihypertensive activity in […] rat model assessed as change in systolic blood pressure at 3 mg/kg, po administered qd measured on day 3; type: functional; in short: as §3
[30] = Half life in Sprague-Dawley rat at 1 mg/kg, iv or 2 mg/kg, po; type: ADME, organism-based; conditions: in vivo
[31] = biological target: Cytochrome P450 2D6 (Homo sapiens, UniProt P10635); assay: Inhibition of CYP2D6 (unknown origin); type: ADME
Cytochrome P450 2D6, sequence (P10635 whole entry, the tested form may be a part): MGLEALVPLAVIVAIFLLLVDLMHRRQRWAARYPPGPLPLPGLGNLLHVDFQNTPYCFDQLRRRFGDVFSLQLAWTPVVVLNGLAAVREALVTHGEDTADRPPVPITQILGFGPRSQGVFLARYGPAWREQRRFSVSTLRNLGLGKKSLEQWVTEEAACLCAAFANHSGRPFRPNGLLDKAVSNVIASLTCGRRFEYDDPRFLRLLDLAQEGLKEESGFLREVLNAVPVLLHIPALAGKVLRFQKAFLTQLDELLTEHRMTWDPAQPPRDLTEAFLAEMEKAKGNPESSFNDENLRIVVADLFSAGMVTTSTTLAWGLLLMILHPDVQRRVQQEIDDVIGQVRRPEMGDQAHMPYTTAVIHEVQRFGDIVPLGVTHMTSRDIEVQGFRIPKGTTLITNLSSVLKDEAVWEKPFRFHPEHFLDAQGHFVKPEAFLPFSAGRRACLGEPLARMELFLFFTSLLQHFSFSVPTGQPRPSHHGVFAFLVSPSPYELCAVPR

[32] = Cardiotoxicity in anesthetized cardiovascular guinea pig model assessed as change in QTc interval administered as iv infusion; type: toxicity, organism-based, Cavia porcellus, Heart; conditions: in vivo; in short: as §2
[33] = Dose normalized AUC in Sprague-Dawley rat at 2 mg/kg, po; type: ADME, organism-based; conditions: in vivo
[34] = test system: Rattus norvegicus; assay: Antihypertensive activity in […] rat model assessed as change in systolic blood pressure at 25 mg/kg, po administered qd measured on day 3; type: functional; in short: as §3
[35] = biological target: Cytochrome P450 3A4 (Homo sapiens, UniProt P08684); assay: Inhibition of CYP3A4 (unknown origin); type: ADME
Cytochrome P450 3A4, sequence (P08684 whole entry): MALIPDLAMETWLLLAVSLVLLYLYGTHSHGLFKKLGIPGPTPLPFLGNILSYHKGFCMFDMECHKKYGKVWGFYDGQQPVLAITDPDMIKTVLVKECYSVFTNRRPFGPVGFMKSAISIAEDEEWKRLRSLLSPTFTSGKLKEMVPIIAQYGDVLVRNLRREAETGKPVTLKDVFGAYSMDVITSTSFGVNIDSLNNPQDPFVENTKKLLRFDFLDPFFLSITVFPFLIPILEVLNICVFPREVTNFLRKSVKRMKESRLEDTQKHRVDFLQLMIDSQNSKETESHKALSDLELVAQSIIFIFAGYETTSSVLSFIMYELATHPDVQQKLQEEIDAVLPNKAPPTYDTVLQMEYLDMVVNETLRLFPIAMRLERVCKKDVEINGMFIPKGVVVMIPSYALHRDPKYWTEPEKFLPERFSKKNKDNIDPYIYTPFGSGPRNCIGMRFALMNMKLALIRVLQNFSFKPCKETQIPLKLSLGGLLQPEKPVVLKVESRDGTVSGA

[36] = Oral bioavailability in Sprague-Dawley rat at 2 mg/kg; type: ADME, organism-based; conditions: in vivo

In the case of `Cc1c([C@@H]2CN3CCN(C(=O)Cc4ccc(-n5cnnn5)cn4)C[C@H]3CO2)ccc(F)c1C#N`, the “fold change (FC)” value [1] is reported as 1.4, the fraction unbound [2] is reported as 0.48 and the “Cp(f)max” value [3] is reported as 83 µM. The inhibition [4] was > 50%, the bioavailability [5] was 67% and the IC50 [6] was > 50 µM. For the same compound, the IC50 [7] was > 30 µM, the remaining at 1.5 h [8] was 99% and the half-life [9] was 5 h. For the same compound, the remaining at 0.75 h [10] was 82%, the fraction unbound [11] was 0.58 and the IC50 [12] was > 100 µM. The remaining at 0.75 h [13] was 89%, the IC50 [14] was 4.1 µM and the bioavailability [15] was 100%. For the same compound, the Papp [16] was “Permeable”, the remaining at 0.75 h [17] was 85% and the IC50 [18] was > 30 µM. For the same compound, the “fold change (FC)” value [19] was 1.05, the IC50 [20] was 0.073 µM and the AUC/dose [21] was 16.7 µM·kg·h/mg. For the same compound, the AUC/dose [22] was 6 µM·kg·h/mg, the fraction unbound [23] was 0.6 and the “fold change (FC)” value [24] was 1.8. The remaining at 0.75 h [25] was 72%, the remaining at 1.5 h [26] was 92% and the Activity [27] was -16 mmHg. It also gave a half-life [28] of 17.3 h, an Activity [29] of -9 mmHg and a half-life [30] of 1.5 h. The IC50 [31] was > 50 µM, the Activity [32] was “Non-Toxic” and the AUC/dose [33] was 0.79 µM·kg·h/mg. For the same compound, the Activity [34] was -12 mmHg, the IC50 [35] was > 50 µM and the bioavailability [36] was 46%.
